ChEMBL document CHEMBL4052582, “A Versatile Method to Determine the Cellular Bioavailability of Small-Molecule Inhibitors” (J Med Chem, 2017)
pIC50: −log10 of the molar value.

What was measured:
[1] = Drug uptake in human MDA-MB-231 cells assessed per million cells at 20 uM in presence of 5% FBS after 24 hrs incubation by HPLC-MS analysis; type: ADME, cell-based; settings: mda-mb-231, 24 h
How it was run: (§1)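 MDA-MB-231 cells grown in T-25 flasks in DMEM/10% FBS to ~70% confluency, then given fresh DMEM with the stated FBS plus inhibitor (0.02% DMSO final), 37 °C, 24 h. Cells washed with cold PBS ×3, extracted overnight at 4 °C with cold MeCN/MeOH 1:1, centrifuged, quantified by HPLC against calibration curves, corrected for dilution, cell number and solvent extraction efficiency; nmol per million cells; triplicate, mean ± SD.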

MDA-MB-231 = assay: Antiproliferative activity against human MDA-MB-231 cells after 72 hrs by MTS assay; type: functional, cell-based; settings: MDA-MB-231, 72 h
[2] = Drug uptake in human MDA-MB-231 cells assessed per million cells at 20 uM in presence of 1% FBS after 24 hrs incubation by HPLC-MS analysis; type: ADME, cell-based; settings: mda-mb-231, 24 h; how it was run: as §1
[3] = Drug uptake in human MDA-MB-231 cells assessed per million cells at 20 uM in presence of 10% FBS after 24 hrs incubation by HPLC-MS analysis; type: ADME, cell-based; settings: mda-mb-231, 24 h; how it was run: as §1
[4] = Drug accumulation in human MDA-MB-231 cells at 20 uM in presence of 5% FBS after 24 hrs incubation by HPLC-MS analysis; type: ADME, cell-based; settings: mda-mb-231, 24 h; how it was run: as §1
[5] = Drug uptake in human MDA-MB-231 cells assessed per million cells preincubated for 6 hrs followed by solvent addition measured after overnight incubation at 4 degC by HPLC-MS analysis; type: ADME, cell-based; settings: mda-mb-231, 6 h
[6] = Drug uptake in human MDA-MB-231 cells assessed per million cells preincubated for 6 hrs followed by trypsin-EDTA digestion for 2 mins measured after overnight incubation at 4 degC by HPLC-MS analysis; type: ADME, cell-based; settings: mda-mb-231, 2 min
How it was run: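 After 6 h inhibitor exposure at 37 °C, MDA-MB-231 cells washed three times with ice-cold PBS, detached with 0.25% trypsin/1 mM EDTA in PBS for 2 min at 37 °C, resuspended in cold DMEM, washed once in ice-cold PBS, extracted with cold MeCN/MeOH 1:1, HPLC quantified; triplicate, mean ± SD divided by extraction efficiency.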

[7] = Drug uptake in human MDA-MB-231 cells assessed as cell bound drug level per million cells at 2 uM in presence of 5% FBS after 6 hrs at 4 degC by HPLC-MS analysis; type: ADME, cell-based; settings: mda-mb-231, 6 h
How it was run: (§2)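 Confluent (~70%) MDA-MB-231 cells given inhibitor in 5 mL cold DMEM with 0.02% DMSO (10% FBS for BRD-targeting inhibitors, 5% FBS for β-catenin/BCL9 inhibitors), held at 4 °C for 6 h; then washed, extracted overnight at 4 °C in MeCN/MeOH 1:1, HPLC quantified; triplicate, mean ± SD divided by solvent extraction efficiency.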

[8] = Apparent permeability at 200 uM after 5 hrs by PAMPA; type: physicochemical
How it was run: (§3)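 Artificial membrane of 1% egg lecithin in n-dodecane on a filter plate; compound at 200 μM on donor side, 5 h at room temperature; compound quantified by HPLC/DAD; percent transport and apparent permeability calculated from previously published equations.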

[9] = Permeability assessed as drug transport at 200 uM after 5 hrs by PAMPA; type: physicochemical; how it was run: as §3
[10] = Solubility of the compound in DMEM medium up to 200 uM; type: physicochemical
[11] = Stability of the compound in DMEM medium assessed as parent compound remaining at 100 uM after 72 hrs in presence of 10% FBS by HPLC method
How it was run: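 Compound at 100 μM final (0.02% DMSO) in 5 mL DMEM with or without 10% FBS, cell-free in T-25 flasks, 37 °C in CO2 incubator for 3–72 h. Aliquots analysed by HPLC. Percent remaining derived from chromatogram AUC relative to starting time point. Triplicate.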

[12] = Drug uptake in human MDA-MB-231 cells at 20 uM in presence of 5% FBS up to 72 hrs incubation by HPLC-MS analysis; type: ADME, cell-based; settings: mda-mb-231, 72 h
How it was run: (§4)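 Time course: inhibitor added to ~70%-confluent MDA-MB-231 cells in T-25 flasks, in 5 mL DMEM plus FBS (0.02% DMSO), incubated at 37 °C for 3–72 h. At each time point cells washed with cold PBS and extracted with cold MeCN/MeOH 1:1 overnight at 4 °C. Intracellular moles per million cells determined by HPLC calibration.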

[13] = Retention time of the compound by HPLC/DAD analysis
How it was run: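 Agilent HPLC with DAD, detection at 254/355 nm or 235/355 nm. Kromasil C18 column (4.6 × 250 mm), 20 μL injection. Gradient from H2O (0.1% TFA) to 50:50 MeCN over 0–18 min, then to 100% MeCN by 20 min, held to 25 min, at 1.5 mL/min.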

[14] = Drug uptake in human MDA-MB-231 cells assessed as extracellular concentration at 0.115 umol in presence of 5% FBS after 24 hrs by HPLC-MS analysis; type: ADME, cell-based; settings: mda-mb-231, 24 h
How it was run: (§5)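 MDA-MB-231 cells incubated 24 h at 37 °C with inhibitor in 5 mL DMEM with the stated FBS. Media plus cold PBS washes pooled, dried; cells extracted with MeCN/MeOH 1:1; HPLC peak areas of both fractions compared by mass balance with the input moles added to medium.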

[15] = Drug uptake in human MDA-MB-231 cells assessed as intracellular concentration at 0.115 umol in presence of 5% FBS after 24 hrs by HPLC-MS analysis; type: ADME, cell-based; settings: mda-mb-231, 24 h; how it was run: as §1
[16] = Drug recovery in human MDA-MB-231 cells at 0.115 umol in presence of 5% FBS after 24 hrs by HPLC-MS analysis; type: ADME, cell-based; settings: read-out: Drug recovery; how it was run: as §5
[17] = Drug uptake in human MDA-MB-231 cells assessed as extracted concentration at 2 uM after 24 hrs by HPLC-MS analysis; type: ADME, cell-based; settings: mda-mb-231, 24 h
How it was run: (§6)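 MDA-MB-231 cells at ~70% confluency in T-25 flasks exposed to a range of inhibitor input concentrations in DMEM with FBS, 0.02% DMSO, 37 °C, 24 h; cold PBS washes, overnight MeCN/MeOH 1:1 extraction at 4 °C, HPLC quantification against calibration curves with extraction-efficiency correction.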

[18] = Drug uptake in human MDA-MB-231 cells assessed as extracted concentration at 20 uM after 24 hrs by HPLC-MS analysis; type: ADME, cell-based; settings: mda-mb-231, 24 h; how it was run: as §6
[19] = Drug uptake in human MDA-MB-231 cells assessed as extracted concentration at 0.2 uM after 24 hrs by HPLC-MS analysis; type: ADME, cell-based; settings: mda-mb-231, 24 h; how it was run: as §6
[20] = Drug uptake in human MDA-MB-231 cells assessed per million cells at 20 uM in presence of 5% FBS after 6 hrs at 4 degC by HPLC-MS analysis; type: ADME, cell-based; settings: mda-mb-231, 6 h; how it was run: as §2
[21] = Stability in human MDA-MB-231 cells at 20 uM after 72 hrs by HPLC-MS analysis; type: ADME, cell-based; settings: mda-mb-231, 72 h; how it was run: as §4
[22] = Stability of the compound in DMEM medium assessed as parent compound remaining at 100 uM after 24 hrs in absence of 10% FBS by HPLC method
How it was run: (§7)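 Compound added at 100 μM final (0.02% v/v DMSO) to 5 mL DMEM with or without 10% FBS in T-25 flasks, no cells; incubated 37 °C in CO2 incubator for 3–72 h. Aliquots drawn at each time point and analysed by HPLC; parent remaining taken from chromatogram AUC relative to starting time point. Triplicate.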

[23] = Drug uptake in human MDA-MB-231 cells assessed per million cells at 10 uM in presence of 1% FBS after 24 hrs incubation by HPLC-MS analysis; type: ADME, cell-based; settings: mda-mb-231, 24 h; how it was run: as §1
[24] = Drug uptake in human MDA-MB-231 cells assessed per million cells at 10 uM in presence of 5% FBS after 24 hrs incubation by HPLC-MS analysis; type: ADME, cell-based; settings: mda-mb-231, 24 h; how it was run: as §1
[25] = Drug uptake in human MDA-MB-231 cells assessed per million cells at 10 uM in presence of 10% FBS after 24 hrs incubation by HPLC-MS analysis; type: ADME, cell-based; settings: mda-mb-231, 24 h; how it was run: as §1
[26] = Drug accumulation in human MDA-MB-231 cells at 10 uM in presence of 10% FBS after 24 hrs incubation by HPLC-MS analysis; type: ADME, cell-based; settings: mda-mb-231, 24 h; how it was run: as §1
[27] = Stability of the compound in DMEM medium assessed as parent compound remaining at 100 uM after 72 hrs in absence of 10% FBS by HPLC method; how it was run: as §7
[28] = Drug uptake in human MDA-MB-231 cells assessed as extracellular concentration at 0.065 umol in presence of 10% FBS after 24 hrs by HPLC-MS analysis; type: ADME, cell-based; settings: mda-mb-231, 24 h; how it was run: as §5
[29] = Drug uptake in human MDA-MB-231 cells assessed as intracellular concentration at 0.065 umol in presence of 10% FBS after 24 hrs by HPLC-MS analysis; type: ADME, cell-based; settings: mda-mb-231, 24 h; how it was run: as §1
[30] = Drug uptake in human MDA-MB-231 cells assessed as extracted concentration at 1 uM after 24 hrs by HPLC-MS analysis; type: ADME, cell-based; settings: mda-mb-231, 24 h; how it was run: as §6
[31] = Drug uptake in human MDA-MB-231 cells assessed as extracted concentration at 10 uM after 24 hrs by HPLC-MS analysis; type: ADME, cell-based; settings: mda-mb-231, 24 h; how it was run: as §6
[32] = Drug uptake in human MDA-MB-231 cells assessed as extracted concentration at 100 uM after 24 hrs by HPLC-MS analysis; type: ADME, cell-based; settings: mda-mb-231, 24 h; how it was run: as §6
[33] = Drug uptake in human MDA-MB-231 cells assessed per million cells at 10 uM in presence of 5% FBS after 6 hrs at 4 degC by HPLC-MS analysis; type: ADME, cell-based; settings: mda-mb-231, 6 h; how it was run: as §2
[34] = Drug uptake in human MDA-MB-231 cells after 6 hrs in presence of 10% FBS by HPLC-MS analysis; type: ADME, cell-based; settings: mda-mb-231, 6 h
How it was run: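 MDA-MB-231 cells at ~70% confluency in T-25 flasks, incubated 6 h at 37 °C with inhibitor in DMEM containing the stated FBS (0.02% DMSO). Parallel 6 h incubation at 4 °C in cold DMEM used to measure nonspecific cell-bound amount. Accurate intracellular moles = 37 °C value minus 4 °C value. Extraction with MeCN/MeOH 1:1, HPLC quantification, corrected for extraction efficiency. Triplicate.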

[35] = Stability in human MDA-MB-231 cells at 10 uM after 72 hrs by HPLC-MS analysis; type: ADME, cell-based; settings: mda-mb-231, 72 h; how it was run: as §4
[36] = Stability of the compound in DMEM medium assessed as parent compound remaining at 100 uM after 24 hrs in presence of 10% FBS by HPLC method; how it was run: as §7

For `Cl.Cl.O=C(c1cc(F)cc(N2CCNCC2)c1)N1CCN(C(=O)c2ccc(O[C@H]3CCNC3)c(C3CCCCC3)c2)CC1`, the Drug uptake [1] was 6.9 nmol, the pIC50 (MDA-MB-231) was 4.62 and the Drug uptake [2] was 8.7 nmol. For the same compound, the Drug uptake [3] was 8.2 nmol, the Drug uptake [4] was 9% and the Drug uptake [5] was 9.5 nmol. For the same compound, the Drug uptake [6] was 5.9 nmol, the Drug uptake [7] was 0.37 nmol and the Papp at 5 h, 200 µM [8] was 0.04 ×10⁻⁶ cm/s. For the same compound, the Drug transport [9] was 0.1%, the solubility [10] was “Soluble” and the Stability [11] was “Stable”. For the same compound, the Drug uptake [12] was “Active”, the Retention time [13] was 19 min and the Drug uptake [14] was 0.107 µmol. For the same compound, the Drug uptake [15] was 0.01 µmol, the remaining at 24 h, 0.115 umol [16] was 101% and the Drug uptake [17] was 0.198 µM. For the same compound, the Drug uptake [18] was 0.222 µM, the Drug uptake [19] was 0.133 µM and the Drug uptake [20] was 9.1 nmol. The Stability [21] was “Unstable” and the Stability [22] was 84%.
For `CC(=O)c1cc(-c2cc(C(=O)NC3CC3)ccc2C)c2ncccn12`, the Drug uptake [23] was 0.069 nmol, the Drug uptake [24] was 0.074 nmol and the Drug uptake [25] was 0.12 nmol. For the same compound, the Drug uptake [26] was 2%, the Drug uptake [5] was 0.11 nmol and the Drug uptake [6] was 0.038 nmol. It also gave a Drug uptake [7] of 0.085 nmol, a Papp at 5 h, 200 µM [8] of 14.3 ×10⁻⁶ cm/s and a Drug transport [9] of 32.3%. For the same compound, the solubility [10] was “Soluble”, the Stability [27] was 94% and the Stability [11] was “Unstable”. The Retention time [13] was 16.4 min, the Drug uptake [28] was 0.059 µmol and the Drug uptake [29] was 0.0012 µmol. It also gave a Drug uptake [30] of 0.035 µM, a Drug uptake [31] of 0.1 µM and a Drug uptake [32] of 0.665 µM. For the same compound, the Drug uptake [33] was 0.025 nmol, the Drug uptake [34] was “Dose-dependent effect” and the Stability [35] was “Stable”. It also gave a Stability [36] of 94%.
